Test results reported in ChEMBL document CHEMBL3352608, “Medicinal chemistry optimization of antiplasmodial imidazopyridazine hits from high throughput screening of a softfocus kinase library: part 2” (J Med Chem, 2014).
Converted amounts (≈) assume the structure as drawn. One block for each compound: values may come before it.

Key:
[1] = Apparent half life in Sprague-Dawley rat at 3.6 mg/kg, iv; assay type: ADME, organism-based; set-up: dose 3.6 mg/kg, route intravenous; conditions: in vivo
Outline: (§1)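 Adult male Sprague-Dawley rats fasted overnight; dose 3.6 mg/kg prepared fresh, dissolved in water/0.01 M HCl/propylene glycol/ethanol/Tween 80 (1:2:1:0.1:0.1), given orally (1 mL) or intravenously (350 µL). Food returned 5 h post-dose. Heparinized blood taken at set time points, plasma held at -80°C, analysed by LC/MS/MS; parameters by non-compartmental analysis.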

[2] = Volume of distribution at steady state in Sprague-Dawley rat at 3.6 mg/kg, iv; assay type: ADME, organism-based; set-up: dose 3.6 mg/kg, route intravenous; conditions: in vivo, read-out: Vdss; outline: as §1
Rattus norvegicus [3] = test: AUC (0 to infinity) in Sprague-Dawley rat at 3.6 mg/kg, iv; assay type: ADME, organism-based, Plasma; set-up: time infinity, dose 3.6 mg/kg, route intravenous; conditions: in vivo; outline: as §1
Rattus norvegicus [4] = test: AUC (0 to infinity) in Sprague-Dawley rat at 3.6 mg/kg, po; assay type: ADME, organism-based, Plasma; set-up: time infinity, dose 3.6 mg/kg, route oral; conditions: in vivo; outline: as §1
[5] = (§2) Cmax in Sprague-Dawley rat at 3.6 mg/kg, po; assay type: ADME, organism-based; set-up: dose 3.6 mg/kg, route oral; conditions: Sprague-Dawley, in vivo; outline: as §1
[6] = (§3) Tmax in Sprague-Dawley rat at 3.6 mg/kg, po; assay type: ADME, organism-based; set-up: dose 3.6 mg/kg, route oral; conditions: Sprague-Dawley, in vivo; outline: as §1
Rattus norvegicus [7] = test: (§4) Oral bioavailability in Sprague-Dawley rat at 3.6 mg/kg; assay type: ADME, organism-based; conditions: in vivo; outline: as §1
[8] = (§5) Apparent half life in Sprague-Dawley rat at 3.6 mg/kg, po; assay type: ADME, organism-based; set-up: dose 3.6 mg/kg, route oral; conditions: Sprague-Dawley, in vivo, read-out: t1/2(app) (converted); outline: as §1
[9] = Aqueous solubility of the compound at pH 2; assay type: physicochemical; conditions: buffer
[10] = Aqueous solubility of the compound at pH 6.5; assay type: physicochemical; conditions: buffer
Plasmodium falciparum [11] = test: Antiplasmodial activity against Plasmodium falciparum NF54 by [3H]hypoxanthine incorporation assay; assay type: functional, organism-based
Outline: (§6)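 Modified [3H]-hypoxanthine incorporation assay on P. falciparum asexual cultures, chloroquine and artesunate as references in every run. IC50 values are means of ≥2 independent experiments; individual values mostly within 2-fold (maximum 3-fold).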

CHO = test: Cytotoxicity against CHO cells; assay type: cell-based, Cricetulus griseus; conditions: chinese hamster
[12] = Selectivity index, ratio of IC50 for CHO cells to IC50 for Plasmodium falciparum; assay type: toxicity, cell-based; conditions: hamster, read-out: Ratio IC50
Plasmodium berghei [13] = test: Antimalarial activity against Plasmodium berghei ANKA infected in mouse assessed as reduction in parasitemia at 50 mg/kg/day, po qd administered for 4 days relative to control; assay type: functional; set-up: Activity: scale not given: the % may be the effect or the level left
Outline: (§7)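 Mice (n = 3) infected with GFP-transfected P. berghei ANKA; compound in HPMC suspension vehicle given orally once daily at 4, 24, 48 and 72 h after infection. Blood collected day 4 (96 h post-infection); parasitemia by flow cytometry (detection limit 0.1%). Activity = difference in mean % parasitemia between control and treated groups, as % of control.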

Plasmodium berghei [14] = test: Antimalarial activity against Plasmodium berghei ANKA infected in mouse assessed as reduction in parasitemia at 10 mg/kg/day, po qd administered for 4 days relative to control; assay type: functional; set-up: Activity: scale not given: the % may be the effect or the level left; outline: as §7
Plasmodium berghei [15] = test: Antimalarial activity against Plasmodium berghei ANKA infected in mouse assessed as reduction in parasitemia at 3 mg/kg/day, po qd administered for 4 days relative to control; assay type: functional; set-up: Activity: scale not given: the % may be the effect or the level left; outline: as §7
[16] = Plasma concentration in mouse infected with Plasmodium berghei ANKA at 50 mg/kg/day, po after 1 hr by HPLC analysis; assay type: ADME, organism-based; set-up: route oral
Outline: (§8)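 P. berghei-infected mice dosed orally at 50 mg/kg daily for 4 days; blood sampled 1, 4 and 24 h after the first dose and analysed by HPLC for drug levels.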

[17] = Plasma concentration in mouse infected with Plasmodium berghei ANKA at 50 mg/kg/day, po after 4 hrs by HPLC analysis; assay type: ADME, organism-based; set-up: route oral; outline: as §8
[18] = test system: CHO cells (Cricetulus griseus); test: Cytotoxicity against Chinese hamster CHO cells
[19] = test system: CHO cells (Cricetulus griseus); test: Selectivity index, ratio of IC50 for Chinese hamster CHO cells to IC50 for Plasmodium falciparum
Rattus norvegicus [20] = test: as §2; assay type: ADME, organism-based; set-up: dose 3.6 mg/kg, route oral; conditions: in vivo; outline: as §1
Rattus norvegicus [21] = test: as §3; assay type: ADME, organism-based; set-up: dose 3.6 mg/kg, route oral; conditions: in vivo; outline: as §1
[22] = as §4; assay type: ADME, organism-based; conditions: Sprague-Dawley, in vivo; outline: as §1
Rattus norvegicus [23] = test: as §5; assay type: ADME, organism-based; set-up: dose 3.6 mg/kg, route oral; conditions: in vivo; outline: as §1
Plasmodium falciparum [24] = test: Antiplasmodial activity against Plasmodium falciparum K1 by [3H]hypoxanthine incorporation assay; assay type: functional, organism-based; outline: as §6

half-life [1]: 0.55 h | Vd [2]: 0.73 L/kg | AUC (Rattus norvegicus [3]): 3.3 µM·h | AUC (Rattus norvegicus [4]): 0.36 µM·h | Cmax [5]: 40 nM | Tmax [6]: 8 h | bioavailability (Rattus norvegicus [7]): 11% | half-life [8]: 4.8 h | solubility [9]: 61 µM (≈ 26.7 µg/mL) | solubility [10]: < 5 µM | IC50 (Plasmodium falciparum [11]): 1100 pM | concentration at 1 h [16]: 80 nM | concentration at 4 h [17]: 20 nM
Compound: C[S+]([O-])c1ccc(-c2cnc3ccc(-c4cccc(S(=O)(=O)C5CC5)c4)nn23)cc1 (centres undefined)
Activity (CHO): Non-toxic | selectivity ratio [12]: > 1000 | Activity (Plasmodium berghei [13]): 99.8% | MSD (Plasmodium berghei [13]): >30 days | Activity (Plasmodium berghei [14]): 99.6% | MSD (Plasmodium berghei [14]): 8 days | Activity (Plasmodium berghei [15]): 98% | MSD (Plasmodium berghei [15]): 7 days | Activity [18]: Non-toxic | selectivity ratio [19]: > 1000

Compound: CS(=O)(=O)c1ccc(-c2cnc3ccc(-c4cccc(S(=O)(=O)C5CC5)c4)nn23)cc1
Vd [2]: 2.3 L/kg | AUC (Rattus norvegicus [3]): 121 µM·h | AUC (Rattus norvegicus [4]): 27 µM·h | Cmax (Rattus norvegicus [20]): 1500 nM | Tmax (Rattus norvegicus [21]): 12 h | bioavailability [22]: 24% | t1/2(app) (Rattus norvegicus [23]): 4.8 h | solubility [9]: 19 µM (≈ 8.62 µg/mL) | solubility [10]: < 5 µM | IC50 (Plasmodium falciparum [24]): 530 pM | IC50 (Plasmodium falciparum [11]): 880 pM
